According to ChEMBL document CHEMBL1153830, “Treatment of a clinically relevant plant-pathogenic fungus with an agricultural azole causes cross-resistance to medical azoles and potentiates caspofungin efficacy” (2007):
Converted amounts (≈) assume the structure as drawn. The source made the active and inactive calls. No cut-off for these calls is given here.

Key:
[1] = test system: Colletotrichum graminicola; assay: Fungicidal activity against tebuconazole-nonadapted wild type Colletotrichum graminicola CgM2 assessed as inhibition of radial growth rate at 23 degC in darkness; type: functional; settings: for EC50: Colletotrichum graminicola, CgM2, read-out: ED50 (the source's name)
Outline: (§1)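 Radial growth on solid complete medium, 23°C, darkness. Colony diameters were read at 3 and 6 days after inoculation and compared with drug-free control plates. Azoles and picoxystrobin were dissolved in 12% (wt/vol) Cremophor EL and tested at 0–2.5 μg/ml. Caspofungin, amphotericin B and nystatin were dissolved in water and tested from 0.00025 μg/ml; caspofungin plates used sucrose (10 mg/ml) in place of glucose.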

[2] = test system: Colletotrichum graminicola; assay: Fungicidal activity against tebuconazole-adapted wild type Colletotrichum graminicola CgM2 assessed as inhibition of radial growth rate at 23 degC in darkness; type: functional; settings: for EC50: Colletotrichum graminicola, CgM2, read-out: ED50 (the source's name); outline: as §1
[3] = test system: Colletotrichum graminicola; assay: Fungicidal activity against tebuconazole-nonadapted wild type Colletotrichum graminicola CgM2 infected in excised human skin assessed as inhibition of invasive colonized hyphal growth at epidermis at ED50 after 4 days by Uvitex-2B staining-based fluorescence microscopy; type: functional, organism-based
Outline: (§2)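 Excised human skin from reduction mammoplasty, all pieces from one donor, cut to 20 mm discs. Each disc got 15–20 prick wounds and 100 μl of 10^6 conidia/ml. Discs sat in a Franz diffusion cell at 32°C over isotonic NaCl for up to 4 days. Drug was applied at ED50, ED90 or 2× ED90, three pieces per condition. Biopsies were cryosectioned and Uvitex 2B-stained; hyphal area per section was measured by fluorescence.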

[4] = test system: Colletotrichum graminicola; assay: Fungicidal activity against tebuconazole-nonadapted wild type Colletotrichum graminicola CgM2 infected in excised human skin assessed as inhibition of invasive colonized hyphal growth at epidermis at ED90 after 4 days by Uvitex-2B staining-based fluorescence microscopy; type: functional, organism-based; outline: as §2
[5] = test system: Colletotrichum graminicola; assay: Fungicidal activity against tebuconazole-nonadapted wild type Colletotrichum graminicola CgM2 infected in excised human skin assessed as inhibition of invasive colonized hyphal growth at epidermis at twofold ED90 after 4 days by Uvitex-2B staining-based fluorescence microscopy; type: functional, organism-based; outline: as §2
[6] = test system: Colletotrichum graminicola; assay: Fungicidal activity against tebuconazole-nonadapted wild type Colletotrichum graminicola CgM2 infected in excised human skin assessed as inhibition of invasive colonized hyphal growth at dermis at ED50 after 4 days by Uvitex-2B staining-based fluorescence microscopy; type: functional, organism-based; outline: as §2
[7] = test system: Colletotrichum graminicola; assay: Fungicidal activity against tebuconazole-nonadapted wild type Colletotrichum graminicola CgM2 infected in excised human skin assessed as inhibition of invasive colonized hyphal growth at dermis at ED90 after 4 days by Uvitex-2B staining-based fluorescence microscopy; type: functional, organism-based; outline: as §2
[8] = test system: Colletotrichum graminicola; assay: Fungicidal activity against tebuconazole-nonadapted wild type Colletotrichum graminicola CgM2 infected in excised human skin assessed as inhibition of invasive colonized hyphal growth at dermis at twofold ED90 after 4 days by Uvitex-2B staining-based fluorescence microscopy; type: functional, organism-based; outline: as §2
[9] = test system: Colletotrichum graminicola; assay: Fungicidal activity against tebuconazole-nonadapted wild type Colletotrichum graminicola CgM2 infected in excised human skin assessed as inhibition of invasive colonized hyphal growth at hypodermis at ED50 after 4 days by Uvitex-2B staining-based fluorescence microscopy; type: functional, organism-based; outline: as §2
[10] = test system: Colletotrichum graminicola; assay: Fungicidal activity against tebuconazole-nonadapted wild type Colletotrichum graminicola CgM2 infected in excised human skin assessed as inhibition of invasive colonized hyphal growth at hypodermis at ED90 after 4 days by Uvitex-2B staining-based fluorescence microscopy; type: functional, organism-based; outline: as §2
[11] = test system: Colletotrichum graminicola; assay: Fungicidal activity against tebuconazole-nonadapted wild type Colletotrichum graminicola CgM2 infected in excised human skin assessed as inhibition of invasive colonized hyphal growth at hypodermis at twofold ED90 after 4 days by Uvitex-2B staining-based fluorescence microscopy; type: functional, organism-based; outline: as §2
[12] = test system: Colletotrichum graminicola; assay: Fungicidal activity against tebuconazole-adapted wild type Colletotrichum graminicola CgM2 infected in excised human skin assessed as inhibition of invasive colonized hyphal growth at hypodermis at twofold ED90 after 4 days by Uvitex-2B staining-based fluorescence microscopy; type: functional, organism-based; outline: as §2
[13] = test system: Colletotrichum graminicola; assay: Fungicidal activity against tebuconazole-adapted wild type Colletotrichum graminicola CgM2 infected in excised human skin assessed as inhibition of invasive colonized hyphal growth at epidermis at ED50 after 4 days by Uvitex-2B staining-based fluorescence microscopy; type: functional, organism-based; outline: as §2
[14] = test system: Colletotrichum graminicola; assay: Fungicidal activity against tebuconazole-adapted wild type Colletotrichum graminicola CgM2 infected in excised human skin assessed as inhibition of invasive colonized hyphal growth at epidermis at ED90 after 4 days by Uvitex-2B staining-based fluorescence microscopy; type: functional, organism-based; outline: as §2
[15] = test system: Colletotrichum graminicola; assay: Fungicidal activity against tebuconazole-adapted wild type Colletotrichum graminicola CgM2 infected in excised human skin assessed as inhibition of invasive colonized hyphal growth at epidermis at twofold ED90 after 4 days by Uvitex-2B staining-based fluorescence microscopy; type: functional, organism-based; outline: as §2
[16] = test system: Colletotrichum graminicola; assay: Fungicidal activity against tebuconazole-adapted wild type Colletotrichum graminicola CgM2 infected in excised human skin assessed as inhibition of invasive colonized hyphal growth at dermis at ED50 after 4 days by Uvitex-2B staining-based fluorescence microscopy; type: functional, organism-based; outline: as §2
[17] = test system: Colletotrichum graminicola; assay: Fungicidal activity against tebuconazole-adapted wild type Colletotrichum graminicola CgM2 infected in excised human skin assessed as inhibition of invasive colonized hyphal growth at dermis at ED90 after 4 days by Uvitex-2B staining-based fluorescence microscopy; type: functional, organism-based; outline: as §2
[18] = test system: Colletotrichum graminicola; assay: Fungicidal activity against tebuconazole-adapted wild type Colletotrichum graminicola CgM2 infected in excised human skin assessed as inhibition of invasive colonized hyphal growth at dermis at twofold ED90 after 4 days by Uvitex-2B staining-based fluorescence microscopy; type: functional, organism-based; outline: as §2
[19] = test system: Colletotrichum graminicola; assay: Fungicidal activity against tebuconazole-adapted wild type Colletotrichum graminicola CgM2 infected in excised human skin assessed as inhibition of invasive colonized hyphal growth at hypodermis at ED50 after 4 days by Uvitex-2B staining-based fluorescence microscopy; type: functional, organism-based; outline: as §2
[20] = test system: Colletotrichum graminicola; assay: Fungicidal activity against tebuconazole-adapted wild type Colletotrichum graminicola CgM2 infected in excised human skin assessed as inhibition of invasive colonized hyphal growth at hypodermis at ED90 after 4 days by Uvitex-2B staining-based fluorescence microscopy; type: functional, organism-based; outline: as §2
[21] = test system: Colletotrichum graminicola; assay: Ratio of ED50 for tebuconazole-adapted wild type Colletotrichum graminicola CgM2 to ED50 for tebuconazole-nonadapted wild type Colletotrichum graminicola CgM2; type: functional
Outline: (§3)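 Values came from logit transformation and linear regression, with confidence intervals at α = 0.05. Ratios compare tebuconazole-adapted with nonadapted CgM2.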

[22] = test system: Colletotrichum graminicola; assay: Ratio of ED90 for tebuconazole-adapted wild type Colletotrichum graminicola CgM2 to ED90 for tebuconazole-nonadapted wild type Colletotrichum graminicola CgM2; type: functional; outline: as §3
[23] = test system: Colletotrichum graminicola; assay: Fungicidal activity against compound-adapted wild type Colletotrichum graminicola CgM2 assessed as inhibition of radial growth rate at 30 ppm at 23 degC in darkness after 7 days; type: functional, organism-based
Outline: (§4)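 Isolate CgM2: 1 × 10^6 conidia grown in 50 ml liquid complete medium (CM), 7 days in darkness at 23°C. Adapted lines were passed through tebuconazole at 1, 5 and 20 μg/ml, then kept on CM plates containing 5 and 8 μg/ml (4 weeks each) and finally 30 μg/ml. Radial growth on CM plates was compared with that of the nonadapted strain.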

[24] = test system: Colletotrichum graminicola; assay: Fungicidal activity against compound-nonadapted wild type Colletotrichum graminicola CgM2 assessed as inhibition of radial growth rate at 30 ppm at 23 degC in darkness after 7 days; type: functional, organism-based; outline: as §4

Compound	ED90 [1] [µg/mL]	EC50 [1] [µg/mL]	ED90 [2] [µg/mL]	EC50 [2] [µg/mL]	other results
CCC(C)(C)c1ccc(CC(C)CN2C[C@@H](C)O[C@@H](C)C2)cc1 (stereo partly specified) [AMOROLFINE]	0.347 (≈ 1.09 µM)	0.03 (≈ 0.0945 µM)	0.36 (≈ 1.13 µM)	0.023 (≈ 0.0724 µM)	
C[C@@H]1[C@H](O)[C@@H](C)/C=C/C=C/C=C/C=C/C=C/C=C/C=C/[C@H](O[C@@H]2O[C@H](C)[C@@H](O)[C@H](N)[C@@H]2O)C[C@@H]2O[C@](O)(C[C@@H](O)C[C@@H](O)[C@H](O)CC[C@@H](O)C[C@@H](O)CC(=O)O[C@H]1C)C[C@H](O)[C@H]2C(=O)O [AMPHOTERICIN B]	2.147 (≈ 2.32 µM)	0.03 (≈ 0.0325 µM)	0.873 (≈ 0.945 µM)	0.007 (≈ 0.00758 µM)	
c1ccc(-c2ccc(C(c3ccccc3)n3ccnc3)cc2)cc1 (stereo unspecified) [BIFONAZOLE]	1.958 (≈ 6.31 µM)	0.148 (≈ 0.477 µM)	4.892 (≈ 15.8 µM)	0.33 (≈ 1.06 µM)	Activity [3]: Active; Activity [4]: Active; Activity [5]: Active; Activity [6]: Active; Activity [7]: Active; Activity [8]: Active; Activity [9]: Active; Activity [10]: Active; Activity [11]: Active; Activity [12]: inactive; Activity [13]: inactive; Activity [14]: inactive; Activity [15]: inactive; Activity [16]: inactive; Activity [17]: inactive; Activity [18]: inactive; Activity [19]: inactive; Activity [20]: inactive
Cc1cc(C2CCCCC2)n(O)c(=O)c1.NCCO [CICLOPIROX OLAMINE]	64.842	9.83	54.616	3.67	
Clc1ccccc1C(c1ccccc1)(c1ccccc1)n1ccnc1 [CLOTRIMAZOLE]	2.44 (≈ 7.08 µM)	0.128 (≈ 0.371 µM)	6.485 (≈ 18.8 µM)	0.145 (≈ 0.42 µM)	
COC1=CC(=O)C[C@@H](C)[C@]12Oc1c(Cl)c(OC)cc(OC)c1C2=O [GRISEOFULVIN]	5.503 (≈ 15.6 µM)	0.607 (≈ 1.72 µM)	5.839 (≈ 16.6 µM)	0.051 (≈ 0.145 µM)	
CCC(C)n1ncn(-c2ccc(N3CCN(c4ccc(OCC5COC(Cn6cncn6)(c6ccc(Cl)cc6Cl)O5)cc4)CC3)cc2)c1=O (stereo unspecified) [ITRACONAZOLE]	1.351 (≈ 1.91 µM)	0.007 (≈ 0.00992 µM)	8.848 (≈ 12.5 µM)	0.014 (≈ 0.0198 µM)	
CC(=O)N1CCN(c2ccc(OCC3COC(Cn4ccnc4)(c4ccc(Cl)cc4Cl)O3)cc2)CC1 (stereo unspecified) [KETOCONAZOLE]	1.492 (≈ 2.81 µM)	0.115 (≈ 0.216 µM)	12.419 (≈ 23.4 µM)	0.552 (≈ 1.04 µM)	
Clc1ccc(COC(Cn2ccnc2)c2ccc(Cl)cc2Cl)c(Cl)c1 (stereo unspecified) [MICONAZOLE]	1.327 (≈ 3.19 µM)	0.028 (≈ 0.0673 µM)	4.386 (≈ 10.5 µM)	0.048 (≈ 0.115 µM)	
CO/C=C(/C(=O)OC)c1ccccc1COc1cccc(C(F)(F)F)n1 [PICOXYSTROBIN]	0.148 (≈ 0.403 µM)	0.006 (≈ 0.0163 µM)	1.041 (≈ 2.83 µM)	0.026 (≈ 0.0708 µM)	fold change (FC) [21]: 4; fold change (FC) [22]: 7
CCCN(CCOc1c(Cl)cc(Cl)cc1Cl)C(=O)n1ccnc1 [PROCHLORAZ]	0.087 (≈ 0.231 µM)	0.004 (≈ 0.0106 µM)	0.72 (≈ 1.91 µM)	0.011 (≈ 0.0292 µM)	fold change (FC) [21]: 2.75; fold change (FC) [22]: 8
CC(C)(C)C(O)(CCc1ccc(Cl)cc1)Cn1cncn1 (stereo unspecified) [TEBUCONAZOLE]	0.504 (≈ 1.64 µM)	0.059 (≈ 0.192 µM)	13.534 (≈ 44 µM)	0.423 (≈ 1.37 µM)	fold change (FC) [21]: 7; fold change (FC) [22]: 27; Activity [23]: inactive; Activity [24]: Active
Cc1cccc(N(C)C(=S)Oc2ccc3ccccc3c2)c1 [TOLNAFTATE]	104.107 (≈ 339 µM)	0.582 (≈ 1.89 µM)	98.71 (≈ 321 µM)	0.537 (≈ 1.75 µM)	
C[C@@H](c1ncncc1F)[C@](O)(Cn1cncn1)c1ccc(F)cc1F [VORICONAZOLE]	0.228 (≈ 0.653 µM)	0.018 (≈ 0.0515 µM)	1.328 (≈ 3.8 µM)	0.045 (≈ 0.129 µM)	
NYSTATIN	2.41		0.896		ED50 [1]: 0.03 µg/mL; ED50 [2]: 0.023 µg/mL
